According to ChEMBL document CHEMBL1821604, “Anticancer activity and cDNA microarray studies of a (RS)-1,2,3,5-tetrahydro-4,1-benzoxazepine-3-yl]-6-chloro-9H-purine, and an acyclic (RS)-O,N-acetalic 6-chloro-7H-purine” (Eur J Med Chem, 2011):

How the values were obtained:
Format in all cases: functional
HT-29 [1] = experiment: Down regulation of IL12RB2 gene expression in human HT-29 cells at IC50 after 48 hrs by cDNA microarray technique relative to control
Procedure, shortened: (§1)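 Cells (8 × 10⁶) were cultured in DMEM with 10% heat-inactivated FBS at 37 °C under 5% CO₂. They were exposed for 48 h to compound at its IC₅₀, with DMSO-treated parallel cultures as controls (final DMSO ≤0.1% v/v). Total RNA was isolated by trizol/chloroform phase separation, RNeasy column cleanup and on-column DNase, then quantified by OD260/OD280. Expression was profiled by cDNA microarray relative to control.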

MCF7 [2] = experiment: Upregulation of ZNF141 gene expression in human MCF7 cells at IC50 after 48 hrs by cDNA microarray technique relative to control
HT-29 [3] = experiment: Upregulation of PDE4B gene expression in human HT-29 cells at IC50 after 48 hrs by cDNA microarray technique relative to control
MCF7 [4] = experiment: Down regulation of KIAA1533 gene expression in human MCF7 cells at IC50 after 48 hrs by cDNA microarray technique relative to control; procedure, shortened: as §1
MCF7 [5] = experiment: Down regulation of DKFZp667G2110 gene expression in human MCF7 cells at IC50 after 48 hrs by cDNA microarray technique relative to control
Procedure, shortened: (§2)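 8 × 10⁶ cells exposed 48 h to compound at its IC50 concentration; total RNA isolated with trizol/chloroform and RNeasy columns including on-column DNase step; RNA quantified by OD 260/280; DMSO-treated cultures as control.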

MCF7 [6] = experiment: Upregulation of MGC2474 gene expression in human MCF7 cells at IC50 after 48 hrs by cDNA microarray technique relative to control
MCF7 [7] = experiment: Down regulation of MGC42090 gene expression in human MCF7 cells at IC50 after 48 hrs by cDNA microarray technique relative to control
MCF7 [8] = experiment: Upregulation of FLJ10945 gene expression in human MCF7 cells at IC50 after 48 hrs by cDNA microarray technique relative to control
MCF7 [9] = experiment: Upregulation of PTPNS1 gene expression in human MCF7 cells at IC50 after 48 hrs by cDNA microarray technique relative to control
MCF7 [10] = experiment: Upregulation of ERG gene expression in human MCF7 cells at IC50 after 48 hrs by cDNA microarray technique relative to control
MCF7 [11] = experiment: Upregulation of NPAT gene expression in human MCF7 cells at IC50 after 48 hrs by cDNA microarray technique relative to control
HT-29 [12] = experiment: Down regulation of GNRHR2 gene expression in human HT-29 cells at IC50 after 48 hrs by cDNA microarray technique relative to control; procedure, shortened: as §1
HT-29 [13] = experiment: Down regulation of FLJ10786 gene expression in human HT-29 cells at IC50 after 48 hrs by cDNA microarray technique relative to control; procedure, shortened: as §1
MCF7 [14] = experiment: Upregulation of CR595826 gene expression in human MCF7 cells at IC50 after 48 hrs by cDNA microarray technique relative to control
HT-29 [15] = experiment: Down regulation of SNRP70 gene expression in human HT-29 cells at IC50 after 48 hrs by cDNA microarray technique relative to control
HT-29 [16] = experiment: Down regulation of BAP1 gene expression in human HT-29 cells at IC50 after 48 hrs by cDNA microarray technique relative to control; procedure, shortened: as §2
MCF7 [17] = experiment: Down regulation of THC2441203 gene expression in human MCF7 cells at IC50 after 48 hrs by cDNA microarray technique relative to control
HT-29 [18] = experiment: Down regulation of ANXA6 gene expression in human HT-29 cells at IC50 after 48 hrs by cDNA microarray technique relative to control; procedure, shortened: as §2
HT-29 [19] = experiment: Down regulation of SLC39A7 gene expression in human HT-29 cells at IC50 after 48 hrs by cDNA microarray technique relative to control
HT-29 [20] = experiment: Down regulation of FLOT1 gene expression in human HT-29 cells at IC50 after 48 hrs by cDNA microarray technique relative to control; procedure, shortened: as §1
HT-29 [21] = experiment: Down regulation of GBGT1 gene expression in human HT-29 cells at IC50 after 48 hrs by cDNA microarray technique relative to control; procedure, shortened: as §1
HT-29 [22] = experiment: Down regulation of BAZ2A gene expression in human HT-29 cells at IC50 after 48 hrs by cDNA microarray technique relative to control; procedure, shortened: as §2
HT-29 [23] = experiment: Down regulation of D4S234E gene expression in human HT-29 cells at IC50 after 48 hrs by cDNA microarray technique relative to control; procedure, shortened: as §2
HT-29 [24] = experiment: Down regulation of HNRPAB gene expression in human HT-29 cells at IC50 after 48 hrs by cDNA microarray technique relative to control; procedure, shortened: as §1
HT-29 [25] = experiment: Down regulation of ARPC4 gene expression in human HT-29 cells at IC50 after 48 hrs by cDNA microarray technique relative to control; procedure, shortened: as §2
MCF7 [26] = experiment: Upregulation of CITED1 gene expression in human MCF7 cells at IC50 after 48 hrs by cDNA microarray technique relative to control
HT-29 [27] = experiment: Down regulation of HSPA1A gene expression in human HT-29 cells at IC50 after 48 hrs by cDNA microarray technique relative to control; procedure, shortened: as §1
HT-29 [28] = experiment: Down regulation of SFRS5 gene expression in human HT-29 cells at IC50 after 48 hrs by cDNA microarray technique relative to control
HT-29 [29] = experiment: Upregulation of EGLN3 gene expression in human HT-29 cells at IC50 after 48 hrs by cDNA microarray technique relative to control
HT-29 [30] = experiment: Down regulation of SLC22A1 gene expression in human HT-29 cells at IC50 after 48 hrs by cDNA microarray technique relative to control
HT-29 [31] = experiment: Down regulation of ACCN5 gene expression in human HT-29 cells at IC50 after 48 hrs by cDNA microarray technique relative to control; procedure, shortened: as §2
MCF7 [32] = experiment: Down regulation of LTBP2 gene expression in human MCF7 cells at IC50 after 48 hrs by cDNA microarray technique relative to control
MCF7 [33] = experiment: Upregulation of ATP12A gene expression in human MCF7 cells at IC50 after 48 hrs by cDNA microarray technique relative to control
HT-29 [34] = experiment: Down regulation of DKFZp451J0118 gene expression in human HT-29 cells at IC50 after 48 hrs by cDNA microarray technique relative to control; procedure, shortened: as §2
HT-29 [35] = experiment: Down regulation of HUS1B gene expression in human HT-29 cells at IC50 after 48 hrs by cDNA microarray technique relative to control; procedure, shortened: as §1
HT-29 [36] = experiment: Down regulation of C20orf178 gene expression in human HT-29 cells at IC50 after 48 hrs by cDNA microarray technique relative to control; procedure, shortened: as §2
HT-29 [37] = experiment: Down regulation of MGC33637 gene expression in human HT-29 cells at IC50 after 48 hrs by cDNA microarray technique relative to control

SMILES: COC(CN(c1ccccc1CO)S(=O)(=O)c1ccccc1[N+](=O)[O-])n1cnc2ncnc(Cl)c21 (racemic)
- fold change (FC) (HT-29 [1]): -2.3
- fold change (FC) (MCF7 [2]): 4.04
- fold change (FC) (HT-29 [3]): 3.84
- fold change (FC) (MCF7 [4]): -2.09
- fold change (FC) (MCF7 [5]): -2.15
- fold change (FC) (MCF7 [6]): 2.23
- fold change (FC) (MCF7 [7]): -2.03
- fold change (FC) (MCF7 [8]): 2.07
- fold change (FC) (MCF7 [9]): 2.89
- fold change (FC) (MCF7 [10]): 2
- fold change (FC) (MCF7 [11]): 2.68
- fold change (FC) (HT-29 [12]): -2.03
- fold change (FC) (HT-29 [13]): -2.04
- fold change (FC) (MCF7 [14]): 2.04

SMILES: O=C(OCC1c2ccccc2-c2ccccc21)N1CC(n2cnc3c(Cl)ncnc32)OCc2ccccc21 (racemic)
- fold change (FC) (HT-29 [15]): -2.78
- fold change (FC) (HT-29 [16]): -2.13
- fold change (FC) (MCF7 [17]): -3.19
- fold change (FC) (HT-29 [18]): -2.27
- fold change (FC) (HT-29 [19]): -2.19
- fold change (FC) (HT-29 [20]): -2.19
- fold change (FC) (HT-29 [21]): -2.07
- fold change (FC) (HT-29 [22]): -2.65
- fold change (FC) (HT-29 [23]): -2.91
- fold change (FC) (HT-29 [24]): -2.45
- fold change (FC) (HT-29 [25]): -2.07
- fold change (FC) (MCF7 [26]): 2.73
- fold change (FC) (HT-29 [27]): -2.2
- fold change (FC) (HT-29 [28]): -2.06
- fold change (FC) (HT-29 [29]): 2.14
- fold change (FC) (HT-29 [30]): -2.27
- fold change (FC) (HT-29 [31]): -2.98
- fold change (FC) (MCF7 [32]): -3.28
- fold change (FC) (MCF7 [33]): 2.05
- fold change (FC) (HT-29 [34]): -2.03
- fold change (FC) (HT-29 [35]): -2.3
- fold change (FC) (HT-29 [36]): -2.21
- fold change (FC) (HT-29 [37]): -2.25
